According to ChEMBL document CHEMBL1137994, “Bis[3-(4'-substituted phenyl)prop-2-ene]disulfides as a new class of antihyperlipidemic compounds” (2004):

Legend:
[1] = test system: Rattus norvegicus; experiment: Weight of triglyceride in liver wet tissue after treatment with compound at 20 mg/kg dose for seven days; type: functional
In short: (§1)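 Male Wistar rats, six per group, were fed a 5% cholesterol diet for one week while receiving compound at 20 mg/kgbwt orally as a suspension in water. Serum was separated, and about 1 g of liver, washed in ice-cold 0.85% NaCl, was taken for lipids. Cholesterol was measured by the Zlatkis method and liver triglyceride by the Van Handel–Zilversmit method. The run was repeated three times; values are mean ± SE.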

[2] = target: T1, 3-hydroxy-3-methylglutaryl-coenzyme A reductase (Rattus norvegicus) (UniProt P51639); experiment: Percent decrease in HMG-CoA reductase activity in rat
T1 sequence (whole entry): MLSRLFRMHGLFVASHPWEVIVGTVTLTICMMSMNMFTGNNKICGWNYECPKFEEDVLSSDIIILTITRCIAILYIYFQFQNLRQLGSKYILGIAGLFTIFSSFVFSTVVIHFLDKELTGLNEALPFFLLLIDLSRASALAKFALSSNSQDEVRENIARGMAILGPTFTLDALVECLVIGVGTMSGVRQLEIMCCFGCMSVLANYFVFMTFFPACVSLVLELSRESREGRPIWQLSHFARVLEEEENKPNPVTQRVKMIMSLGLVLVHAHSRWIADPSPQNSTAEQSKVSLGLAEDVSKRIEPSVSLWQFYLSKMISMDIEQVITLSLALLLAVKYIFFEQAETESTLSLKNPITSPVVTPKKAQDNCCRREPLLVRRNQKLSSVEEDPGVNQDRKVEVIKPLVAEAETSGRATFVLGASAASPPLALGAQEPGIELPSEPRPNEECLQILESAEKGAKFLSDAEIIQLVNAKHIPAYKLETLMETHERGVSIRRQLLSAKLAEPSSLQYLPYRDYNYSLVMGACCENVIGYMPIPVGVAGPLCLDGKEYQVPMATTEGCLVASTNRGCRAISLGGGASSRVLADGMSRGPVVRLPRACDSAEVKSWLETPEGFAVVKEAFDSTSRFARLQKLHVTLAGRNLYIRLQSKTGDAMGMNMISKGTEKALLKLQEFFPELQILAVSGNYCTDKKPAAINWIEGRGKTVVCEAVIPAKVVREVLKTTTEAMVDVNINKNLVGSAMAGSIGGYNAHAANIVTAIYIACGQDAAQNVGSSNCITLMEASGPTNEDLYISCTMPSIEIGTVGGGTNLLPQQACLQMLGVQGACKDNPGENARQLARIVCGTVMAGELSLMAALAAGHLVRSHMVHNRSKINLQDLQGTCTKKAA
In short: (§2)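 Male Wistar rats, six per group, received a 5% cholesterol diet for 1 week plus an oral 20 mg/kg bwt dose given as a suspension in water. The experiment was run three times. Hepatic HMG-CoA reductase activity was determined by the Venugopala Rao method and expressed as the HMG-CoA/mevalonate ratio.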

[3] = test system: Rattus norvegicus; experiment: Alkaline phosphatase enzyme level upon single dose administration was determined as measure of hepatotoxicity; Normal range = 14-32 KA units; type: functional
In short: (§3)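 Oral dosing of the compounds as aqueous suspensions, given either as a single dose or as five doses. Hepatotoxicity was assessed from serum alanine transferase and aspartate transferase (IU) and alkaline phosphatase (KA units). Each marker was set against the normal ranges listed.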

[4] = target: T1, 3-hydroxy-3-methylglutaryl-coenzyme A reductase (Rattus norvegicus); experiment: Ratio of HMG-CoA reductase to mevalinate; in short: as §2
[5] = test system: Rattus norvegicus; experiment: Percent decrease in weight of triglyceride in liver wet tissue after treatment with compound at 20 mg/kg dose for seven days; type: functional
In short: (§4)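 Male Wistar rats, six per group, were fed a 5% cholesterol diet for 1 week. They were dosed orally at the same time with 20 mg/kg bwt as a suspension in water, and the experiment was run three times. Serum and liver cholesterol were measured by the Zlatkis method, and liver triglyceride by the Van Handel–Zilversmit method, on about 1 g of saline-washed tissue.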

[6] = test system: Rattus norvegicus; experiment: Blood urea nitrogen level in serum upon administration of five doses was determined as measure of nephrotoxicity; Normal range = 5-29 mg/dL; type: functional, organism-based
In short: (§5)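 Nephrotoxicity was assessed after five doses of compound by measuring serum blood urea nitrogen and creatinine in mg/dL by cited methods. Values are mean ± SE against a normal range.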

[7] = test system: Rattus norvegicus; experiment: Weight of cholesterol in liver wet tissue after treatment with compound at 20 mg/kg dose for seven days; type: functional; in short: as §1
[8] = test system: Rattus norvegicus; experiment: Percent decrease in weight of cholesterol in liver wet tissue after treatment with compound at 20 mg/kg dose for seven days; type: functional; in short: as §4
[9] = test system: Rattus norvegicus; experiment: Alanine transferase (GPT) enzyme level in serum upon administration of five doses was determined as measure of hepatotoxicity; Normal range = 18-30 IU; type: functional; in short: as §3
[10] = test system: Rattus norvegicus; experiment: Aspartate transferase (GOT) enzyme level in serum upon administration of five doses was determined as measure of hepatotoxicity; Normal range = 46-81 IU; type: functional; in short: as §3
[11] = test system: Rattus norvegicus; experiment: Creatinine level in serum upon administration of five doses was determined as measure of nephrotoxicity; Normal range = 0.20-0.80 mg/dL; type: functional, organism-based; in short: as §5
[12] = test system: Rattus norvegicus; experiment: Alanine transferase (GPT) enzyme level in serum upon single dose administration was determined as measure of hepatotoxicity; Normal range = 18-30 IU; type: functional; in short: as §3
[13] = test system: Rattus norvegicus; experiment: Alkaline phosphatase enzyme level in serum upon administration of five doses was determined as measure of hepatotoxicity; Normal range = 14-32 KA units; type: functional; in short: as §3
[14] = test system: Rattus norvegicus; experiment: Aspartate transferase (GOT) enzyme level in serum upon single dose administration was determined as measure of hepatotoxicity; Normal range = 46-81 IU; type: functional; in short: as §3
[15] = test system: Rattus norvegicus; experiment: Percent decrease in weight of serum cholesterol after treatment with compound at 20 mg/kg dose for seven days; type: functional; in short: as §4
[16] = test system: Rattus norvegicus; experiment: Creatinine level in serum upon single dose administration was determined as measure of nephrotoxicity; Normal range = 0.20-0.80 mg/dL; type: functional, organism-based
In short: (§6)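 Nephrotoxicity was assessed after a single dose of compound by measuring serum blood urea nitrogen and creatinine in mg/dL by cited methods. Values are mean ± SE against a normal range.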

[17] = test system: Rattus norvegicus; experiment: Weight of serum cholesterol after treatment with compound at 20 mg/kg dose for seven days; type: functional; in short: as §1
[18] = test system: Rattus norvegicus; experiment: Blood urea nitrogen level in serum upon single dose administration was determined as measure of nephrotoxicity; Normal range = 5-29 mg/dL; type: functional, organism-based; in short: as §6
[19] = test system: Rattus norvegicus; experiment: Alkaline phosphatase enzyme level in serum upon single dose administration was determined as measure of hepatotoxicity; Normal range = 14-32 KA units; type: functional; in short: as §3

COc1ccc(/C=C/CSSC/C=C/c2ccc(OC)cc2)cc1
Weight [1]: 14.8 mg/g
Decrease [2]: 3.69%
Activity [3]: 45.6 KA Units
Ratio [4]: 1.68
Decrease [5]: 4.91%
Level [6]: 8.48 mg/dL
Weight [7]: 4.9 mg/g
Decrease [8]: 1.2%
Activity [9]: 23 IU
Activity [10]: 29.5 IU
Level [11]: 0.49 mg/dL
Activity [12]: 26.5 IU
Activity [13]: 25.2 KA Units
Activity [14]: 49 IU
Decrease [15]: 2.05%
Level [16]: 0.59 mg/dL
Weight [17]: 61.95 mg/dL
Level [18]: 7.43 mg/dL

Nc1ccc(/C=C/CSSC/C=C/c2ccc(N)cc2)cc1
Weight [1]: 14.6 mg/g
Decrease [2]: 7.5%
Ratio [4]: 1.74
Decrease [5]: 6.71%
Level [6]: 14.6 mg/dL
Activity [19]: 40.6 KA Units
Weight [7]: 4.81 mg/g
Decrease [8]: 3.13%
Activity [9]: 21 IU
Activity [10]: 37 IU
Level [11]: 0.84 mg/dL
Activity [12]: 26.5 IU
Activity [13]: 46.9 KA Units
Activity [14]: 51.5 IU
Decrease [15]: 5.5%
Level [16]: 0.55 mg/dL
Weight [17]: 59.76 mg/dL
Level [18]: 13 mg/dL

C=CCS[S+]([O-])CC=C (stereo unspecified) [ALLICIN]
Weight [1]: 9.44 mg/g
Decrease [2]: 27.6%
Ratio [4]: 2.07
Decrease [5]: 39.6%
Weight [7]: 3.59 mg/g
Decrease [8]: 27.6%
Decrease [15]: 20.5%
Weight [17]: 50.25 mg/dL

O=C(O)c1ccc(/C=C/CSSC/C=C/c2ccc(C(=O)O)cc2)cc1
Weight [1]: 14.3 mg/g
Decrease [2]: 24.2%
Ratio [4]: 2.02
Decrease [5]: 8.28%
Level [6]: 17.4 mg/dL
Activity [19]: 31 KA Units
Weight [7]: 4.3 mg/g
Decrease [8]: 13.3%
Activity [9]: 28 IU
Activity [10]: 56 IU
Level [11]: 0.7 mg/dL
Activity [12]: 25 IU
Activity [13]: 32.8 KA Units
Activity [14]: 53 IU
Decrease [15]: 7.01%
Level [16]: 0.61 mg/dL
Weight [17]: 58.82 mg/dL
Level [18]: 20.2 mg/dL

CC[C@H](C)C(=O)O[C@H]1C[C@@H](C)C=C2C=C[C@H](C)[C@H](CC[C@@H]3C[C@@H](O)CC(=O)O3)[C@H]21 [LOVASTATIN]
Weight [1]: 9.86 mg/g
Decrease [2]: 35.4%
Ratio [4]: 2.2
Decrease [5]: 36.91%
Weight [7]: 2.84 mg/g
Decrease [8]: 42.3%
Decrease [15]: 31.2%
Weight [17]: 43.5 mg/dL

C(=C\c1ccccc1)/CSSC/C=C/c1ccccc1
Weight [1]: 14.2 mg/g
Decrease [2]: 5.9%
Ratio [4]: 1.72
Decrease [5]: 4.9%
Level [6]: 7.37 mg/dL
Activity [19]: 34 KA Units
Weight [7]: 4.86 mg/g
Decrease [8]: 2%
Activity [9]: 27 IU
Activity [10]: 39 IU
Level [11]: 0.57 mg/dL
Activity [12]: 17.5 IU
Activity [13]: 33.6 KA Units
Activity [14]: 51 IU
Decrease [15]: 3.63%
Level [16]: 0.58 mg/dL
Weight [17]: 60.95 mg/dL
Level [18]: 12.4 mg/dL

O=[N+]([O-])c1ccc(/C=C/CSSC/C=C/c2ccc([N+](=O)[O-])cc2)cc1
Weight [1]: 14.8 mg/g
Decrease [2]: 55.7%
Ratio [4]: 2.53
Decrease [5]: 9.21%
Level [6]: 6.48 mg/dL
Activity [19]: 29.5 KA Units
Weight [7]: 3.15 mg/g
Decrease [8]: 36.5%
Activity [9]: 15.5 IU
Activity [10]: 49 IU
Level [11]: 0.8 mg/dL
Activity [12]: 21 IU
Activity [13]: 48 KA Units
Activity [14]: 51 IU
Decrease [15]: 30.2%
Level [16]: 0.4 mg/dL
Weight [17]: 44.15 mg/dL
Level [18]: 7.65 mg/dL
